SR-BI HDL uptake = inhibitors of mouse SR-BI mediated HDL lipid uptake | Q61009 | ldlA[mSR-BI] CHO cells, DiI-HDL uptake fluorescence, 3 h | inhibition, % at 12.5 µM | hit rate 0.96% among 320,000 | AID 488896;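 active = mean replicate inhibition of at least 70% and a set share of replicates each scoring 70 or more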;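 also: 0% = median of neutral control wells and 100% = median of positive control wells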
HGIII-sPLA2 inh = Inhibits HGIII-sPLA2 liposome hydrolysis, primary screen; Q9NZ20; hit rate 0.56% among 370,000; QFRET BODIPY PC-A2 liposome hydrolysis, fluorescence; AID 743126; inhibition, % at 12.2 µM;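 active = inhibition above mean plus 3 SD of compounds lying within the high and low control bounds, cut at about 19% in these data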;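 also: 0% = median of test compound wells and 100% = no enzyme DMSO wells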
Target sequence (Q9NZ20 whole entry, looked up): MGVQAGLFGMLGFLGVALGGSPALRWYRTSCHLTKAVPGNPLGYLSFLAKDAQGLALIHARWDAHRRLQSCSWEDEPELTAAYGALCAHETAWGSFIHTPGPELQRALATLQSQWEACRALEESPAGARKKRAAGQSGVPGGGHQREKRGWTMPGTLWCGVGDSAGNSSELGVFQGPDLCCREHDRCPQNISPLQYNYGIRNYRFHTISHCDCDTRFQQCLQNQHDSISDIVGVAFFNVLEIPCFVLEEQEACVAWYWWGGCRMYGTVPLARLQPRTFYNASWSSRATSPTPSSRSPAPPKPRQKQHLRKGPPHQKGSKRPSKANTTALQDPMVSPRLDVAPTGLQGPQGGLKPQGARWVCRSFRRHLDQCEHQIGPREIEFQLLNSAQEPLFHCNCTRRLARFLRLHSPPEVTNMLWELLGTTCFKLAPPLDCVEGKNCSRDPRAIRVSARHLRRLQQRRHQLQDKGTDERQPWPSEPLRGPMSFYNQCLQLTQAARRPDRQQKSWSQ
Xi reactivation = X-chromosome reactivation activator; XiGFP mouse fibroblasts, % GFP-positive cells imaging, 3 d; cells co-treated with 5-aza-dC sensitizer; scaled so ellipticine positive control = 100%; AID 743238; activation, % at 7.58 µM; hit rate 0.055% among 360,000;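 active = mean normalized replicate activation at least 10% and every replicate at or above 10%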;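 also: 0% = median of on-plate neutral control wells and 100% = ellipticine 6 µM median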
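material = 68-5-11 XiGFP fibroblast line | medium = DMEM plus 5-aza-dC sensitizer | schedule = 3 days compound exposure | benchmarks = positive control ellipticine, 6 µM final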
ARNT TACC3 PPI = ARNT/TACC3 interaction disruption; Q9Y6A5; AlphaScreen His-ARNT PAS-B/GST-TACC3 binding, luminescence; TACC3 fragment carries E629A point mutation; inhibition, % at 9.99 µM; hit rate 0.66% among 390,000;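 active = mean inhibition of replicates at least 50% and at least half of replicates each reaching 50%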;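 also: 0% = complete ARNT plus TACC3 wells and 100% = ARNT alone without TACC3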
NSD2 HMT inh = blocks human histone methyltransferase NSD2 | O96028 | NSD2 peptide methylation, AlphaScreen, 120 min | inhibition, % at 12.5 µM | hit rate 0.54% among 310,000 | AID 743445; in the data active = inhibition above about 50%
SR-BI uptake up = enhances SR-BI lipid uptake from DiI-HDL. CHO ldlA[mSR-BI] cells, DiI-HDL uptake fluorescence, 3 h; 100 = double the neutral-control signal. activation, % at 12.5 µM. hit rate 0.096% among 320,000;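 active = mean replicate activation of at least 60% and every replicate at or above 60%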;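 also: 0% = median plate neutral-control signal and 100% = twice that signal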
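System: CHO ldlA[mSR-BI] cells / Medium: HEPES-buffered (25 mM, pH 7.4) F12 plus 0.5% BSA / Probe or stimulus: labelled HDL, 10 µg/mL / Doses: single compound concentration, delivered by pin transfer / Schedule: 3 h, 37 °C / Measured by: DiI fluorescence, bottom read / Measure: cell-associated DiI fluorescence as measure of HDL uptake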
hGIII sPLA2 conf = human GIII-sPLA2 inhibition, confirmation | hit rate 34% among 2,000 | shares compounds with HGIII-sPLA2 inh | recombinant hGIII-sPLA2, BODIPY PC-A2 QFRET fluorescence | inhibition, % at 12.2 µM;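 active = mean inhibition across triplicates above the hit cutoff set in the earlier primary screen, cut at about 19% in these data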;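 also: 0% = enzyme with DMSO and 100% = DMSO wells lacking enzyme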
535nm interf = counter-screen for HGIII-sPLA2 inhibitors: 535nm fluorescence interference; BODIPY FL product fluorescence interference, QFRET; shares compounds with HGIII-sPLA2 inh; hit rate 8.5% among 2,000; inhibition, % at 12.2 µM;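 active = average inhibition above the solvent-only control mean plus 3 SD, cut at about 6% in these data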;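 also: 0% = DMSO with substrate plus product and 100% = DMSO with substrate alone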
535nm interf DR = counter-screen for HGIII-sPLA2 inhibitors: 535nm fluorescence interference, dose response; IC50, µM; 240 tested, under 10 active; BODIPY FL product fluorescence interference, cell-free; AID 743455; shares compounds with HGIII-sPLA2 inh;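 active = IC50 at or below 10 µM; inactive = IC50 above 10 µM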
AlphaScreen art = interferes with AlphaScreen signal, flagging NSD2 false positives; shares compounds with NSD2 HMT inh; AlphaScreen artifact counterscreen, preloaded methylated H4 peptide; AC35, µM (series often up to 10 µM), without a hit: at the highest dose activity change, negative = signal loss; hit rate 9.4% among 1,500; call rule not given here
Active calls of the source: *; ? = inconclusive; · = not tested or not shown. In the library only some 2% were active in any assay of this set; here they are far more common.

SMILES | SR-BI HDL uptake | HGIII-sPLA2 inh | Xi reactivation | ARNT TACC3 PPI | NSD2 HMT inh | SR-BI uptake up | hGIII sPLA2 conf | 535nm interf | others
O=C(NCC(F)(F)F)[C@H]1[C@H](CO)[C@H]2Cn3c(cccc3=O)[C@@H]1N2CCC(F)(F)F | · | · | 0 | · | · | · | · | ·
N#Cc1c(NC(=O)c2ccc(-c3ccccc3[N+](=O)[O-])o2)sc2c1CCCC2 | 60 | -2 | · | 21 | 1 | -60 | · | ·
Oc1cccc(/C=N/NC(=S)Nc2cccnc2)c1O | -37 | 34* | 0 | 66* | 79* | 37 | 21* | 2 | AlphaScreen art=-6%
C=CCN(C)C(C#Cc1ccccc1)Cc1ccccc1 (configuration not stated) | · | -1 | · | · | 0 | · | · | ·
O=C(N[C@@H]1CC[C@@H](CCn2cc(C3(O)CCCC3)nn2)O[C@@H]1CO)C1CCC1 | · | · | 0 | 8 | · | · | · | ·
C=CCn1c(CSc2ccc(C)cc2)n[nH]c1=S | 10 | 22* | 0 | 8 | 2 | -10 | 25* | 3
CCCCN(CC)S(=O)(=O)c1ccc(C(=O)N=c2sc3cc(NC(C)=O)ccc3n2C)cc1 | 37 | 20* | 1 | -10 | -3 | -37 | -28 | -13
COc1cc(/C=C2\C(=O)NN(c3ccccc3)C2=O)cc([N+](=O)[O-])c1O | -11 | -4 | 0 | -5 | 34 | 11 | · | ·
Nc1ncnc2c1ccn2[C@H]1CN(Cc2ccc3c(c2)OCO3)C[C@@H](CO)O1 | · | 9 | 0 | · | -3 | · | · | ·
CN1CCN(C(=O)C[C@H]2CC[C@H]3[C@@H](COc4ccc(NC(=O)c5cscn5)cc4C(=O)N3C)O2)CC1 | · | · | 0 | 1 | · | · | · | ·
COc1cnc(-c2ccccn2)nc1Oc1cccc(C(F)(F)F)c1 | 6 | 21* | 0 | · | 55* | -6 | 8 | -16 | AlphaScreen art=-9%
CN(C)c1cccc2c1C(=O)c1ccccc1C2=O | 35 | 25* | 0 | 30 | 60* | -35 | 33* | 6.6* | AlphaScreen art=2.2µM*
CCCCC(=O)NC(c1ccc(Cl)cc1Cl)c1ccc2cccnc2c1O (configuration not stated) | 51 | 21* | 0 | 28 | -1 | -51 | 30* | -3
Cc1ccc(C(C(=O)NCc2ccccc2)N(Cc2cccs2)C(=O)c2ccc3c(c2)OCCO3)cc1 (configuration not stated) | 28 | 1 | 0 | 9 | -2 | -28 | · | ·
COc1ccccc1NC(=S)NNC(=O)c1nn(C)c(C)c1Cl | -9 | 34* | · | 36 | 2 | 9 | 46* | 1 | 535nm interf DR=>122
COc1cc(C)c2sc3ccccc3c(=O)c2c1NCCN(C)C | · | 20* | 0 | · | 161* | · | 17 | -22 | AlphaScreen art=3.2µM*
COc1ccc(/C=N/NC(=S)NC2CCS(=O)(=O)C2)cc1 (configuration not stated) | -17 | 7 | 0 | -1 | -3 | 17 | · | ·
O=C(NP(=O)(N1CCOCC1)N1CCOCC1)C1=C(N2CCOCC2)/C(=C\c2ccccc2)CC1 | 3 | -10 | 0 | -18 | 1 | -3 | · | ·
Cc1ccc(S(=O)(=O)N2CCCC(N3CCOCC3)C2)cc1Cl (configuration not stated) | 7 | 19* | 0 | 5 | 53* | -7 | -2 | -10 | AlphaScreen art=1%
OCC(CCc1c[nH]c2ccccc12)c1c[nH]c2ccccc12 (configuration not stated) | · | 35* | 0 | · | 23 | · | 10 | 10*
O=C1NC(Cc2ccccc2)c2nc3cc(F)ccc3c(=O)n2-c2cc3ccccc3cc21 (configuration not stated) | · | -2 | 0 | · | · | · | · | ·
COc1ccc(CCNC(=O)C2CC3Cn4c(nc5ccccc54)C3N2C)cc1 (configuration not stated) | -38 | 5 | 0 | 2 | · | 38 | · | ·
Cc1ccc(NC(=O)CCN2CCN(CCO)CC2)cc1Br | -9 | 23* | 1 | -2 | · | 9 | -5 | -3
Cc1cccc2sc(NNC(=O)c3ccc(S(=O)(=O)N4CC(C)CC(C)C4)cc3)nc12 (configuration not stated) | 131* | 47* | 5 | 49* | · | -131 | 47* | 3
COc1ccc(Cc2noc(-c3ccc([N+](=O)[O-])cc3)n2)cc1OC | -7 | 21* | 0 | -2 | 7 | 7 | 1 | -7
SMILES | SR-BI HDL uptake | HGIII-sPLA2 inh | Xi reactivation | ARNT TACC3 PPI | NSD2 HMT inh | SR-BI uptake up | hGIII sPLA2 conf | 535nm interf | others
Cc1nn(C)cc1-c1n[nH]c(=S)n1-c1ccc(Cl)cc1 | -6 | -2 | 0 | -8 | 3 | 6 | · | ·
Cc1ccccc1C(=O)NNC(=S)NC(=O)c1cccs1 | -1 | 34* | 0 | 30 | 1 | 1 | 39* | -5 | 535nm interf DR=>122
Cc1noc(C)c1NC(=O)Nc1ccc2c(c1)C(=O)N([C@@H](C)CO)C[C@@H](C)[C@H](CN(C)Cc1ccc3c(c1)OCO3)O2 | · | · | 0 | -14 | · | · | · | ·
COc1cc(/C=N/NC(=O)C(=O)/C=C2\NC3(CCCC3)Cc3ccccc32)ccc1O | ? | -6 | 0 | -1 | 2 | -70 | · | ·
CC12CCC(C(=O)N(CSC(=S)N/N=C\c3ccccc3O)C1=O)C2(C)C (configuration not stated) | 104* | 28* | · | 66* | 1 | -104 | 36* | 4
CCOC(=O)C1=C(C)N(C)C(=S)NC1c1ccccc1Cl (configuration not stated) | 3 | 21* | · | 2 | 96* | -3 | 19 | -5 | AlphaScreen art=1%
O=C(Nc1nnc([C@@H]2C[C@H](O)[C@@H](CO)O2)s1)Nc1cccc2ccccc12 | · | 7 | 0 | · | 14 | · | · | ·
CCCC1CC(CSc2ncn[nH]2)OC1=O (configuration not stated) | -16 | -5 | 0 | -6 | -5 | 16 | · | ·
C=CCN1[C@@H]2CN(S(C)(=O)=O)C[C@H]1C2c1ccc(-c2ccc(F)cc2)cc1 (some centres not stated) | · | · | 1 | · | · | · | · | ·
CN(C)S(=O)(=O)N(CC(=O)Nc1cccc(F)c1)c1ccccc1 | -12 | 0 | · | 0 | -3 | 12 | · | ·
S=C(NCCc1ccccc1)N1CCCC1 | 1 | 2 | 0 | -2 | -3 | -1 | · | ·
Cc1ccccc1CC1(CO)CCCN(C(=O)Cc2c(F)ccc(F)c2F)C1 (configuration not stated) | 22 | 8 | 0 | -3 | 0 | -22 | · | ·
NC(=O)C1(Nc2ccc(-c3ccc(Cl)cc3)cc2)CCCC1 | 13 | 22* | 0 | -4 | 26 | -13 | 11 | -1

Screening data from PubChem.
